Assay outcomes as filed in PubChem BioAssay.
This is a sample that favours compounds with a hit; in the whole collection about 4.7% have one here.
ADAM17 inh: inhibits human ADAM17. P78536. recombinant ADAM17, EDANS/DABCYL FRET peptide cleavage. inhibition, % at 6.95 µM. 0.83% of 370,000 active. AID 720648;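 active means inhibition above the mean of compounds lying between control limits plus 3 SD, set per campaign, cut at about 8.5% in these data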;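 further: 0% = DMSO-only wells as the low control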
MPTP inh: blocks calcium-induced mitochondrial swelling | isolated mouse mitochondria, Ca2+ swelling absorbance, 30 min | inhibition, % at 10 µM | 1.4% of 360,000 active;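 active means inhibition of 50% or more, scaled per plate between neutral and stimulator controls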;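 further: 0% = DMSO wells given calcium and 100% = 1 mM EGTA wells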
MT1-MMP act inh: blocks activation of human MT1-MMP | HT1080 RFP-PRO-GFP cells, GFP/RFP ratio fluorescence, overnight; percent of plate control window, DMSO zero | GFP/RFP ratio change, % at 20 µM | 0.061% of 360,000 active;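 active means GFP/RFP ratio change of at least 30% with cell ATP level not reduced by more than half and red fluorescence within 50% of control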
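Test system: HT1080 RFP-PRO-GFP cells; Benchmarks: DMSO and RFP-L50D-GFP cell wells; Timing: cells overnight before dosing, compound overnight, 37 °C, 5% CO2; Compound: one 20 µM compound dose with 1% DMSO; Read-out: GFP/RFP fluorescence ratio.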
GRIN3A LBD mod: modulators (binders) of human NR3A ligand-binding domain; NR3A LBD differential scanning fluorimetry, Tm shift; 0% = protein alone, 100% = glycine-bound protein; 2.5% of 340,000 active; Tm shift relative to glycine control, % at 25 µM; AID 1259313;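 active means melting temperature shift of at least 10% of the positive control shift, at one fixed dose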
SKN-1 block: blocks SKN-1 activity in C. elegans | C. elegans VP596 Pgst-4::GFP/RFP ratio, acrylamide-induced, 24 h | inhibition, % at 21.8 µM | 0.49% of 360,000 active;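 active means interference check ratio from 0.5 to 1.5 plus GFP to RFP signal ratio inhibition reaching or exceeding a fixed threshold, cut at about 30% in these data, passing the limit was not always enough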
ADAM10 inh: ADAM10 inhibition, QFRET primary screen; 0.62% of 370,000 active; recombinant ADAM10, EDANS/DABCYL FRET peptide cleavage, 3 h; AID 720582; inhibition, % at 7 µM;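 active means inhibition above a per-campaign cutoff equal to the mean of compounds falling between control-based bounds plus 3 SD, cut at about 20% in these data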;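 further: 0% = DMSO wells while the 100% control is not disclosed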
Target sequence (O14672 214-748 limits assumed): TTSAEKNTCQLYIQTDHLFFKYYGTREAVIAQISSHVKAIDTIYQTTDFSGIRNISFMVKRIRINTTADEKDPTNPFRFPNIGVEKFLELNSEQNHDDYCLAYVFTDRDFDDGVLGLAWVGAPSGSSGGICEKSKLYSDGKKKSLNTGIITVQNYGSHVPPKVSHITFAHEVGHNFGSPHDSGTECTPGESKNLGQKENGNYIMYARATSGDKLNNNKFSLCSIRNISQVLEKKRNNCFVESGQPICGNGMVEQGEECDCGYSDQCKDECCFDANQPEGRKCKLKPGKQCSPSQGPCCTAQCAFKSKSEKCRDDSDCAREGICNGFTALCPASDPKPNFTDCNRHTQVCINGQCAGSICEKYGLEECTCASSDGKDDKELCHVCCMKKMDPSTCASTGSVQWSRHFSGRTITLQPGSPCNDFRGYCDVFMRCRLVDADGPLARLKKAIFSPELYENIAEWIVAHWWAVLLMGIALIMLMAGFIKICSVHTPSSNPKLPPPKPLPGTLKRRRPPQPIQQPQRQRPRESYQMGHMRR
Rh123 counter: membrane potential counter-screen of mitochondrial pore inhibitors; 78% of 5,000 active; shares compounds with MPTP inh; inhibition, % at 10 µM; isolated mitochondria, Rhodamine 123 fluorescence; in the data active means inhibition above about 22%;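 further: 0% = DMSO vehicle and 100% = positive control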
MPTP swell DR: dose response confirmation of mitochondrial permeability transition pore inhibitors. shares compounds with MPTP inh. AID 651561. 58% of 780 active. isolated mitochondria swelling, absorbance. IC50, µM; in the data active means IC50 below about 20 µM
MPTP cs DR: counter-screen for mitochondrial permeability transition pore inhibitors, dose response; shares compounds with MPTP inh; isolated mitochondria counterscreen, fluorescence read-out; IC50, µM; 49% of 780 active; in the data active means IC50 below about 80 µM
Numbers without * were called inactive; i = inactive; x = not tested or not shown.

SMILES	ADAM17 inh	MPTP inh	MT1-MMP act inh	GRIN3A LBD mod	SKN-1 block	ADAM10 inh	Rh123 counter	others
Cc1nn(S(=O)(=O)c2ccc(Cl)cc2)c(C)c1Sc1ccc([N+](=O)[O-])cc1	1	61*	1	1	-13	-11	41*
CCCN1C(=O)c2ccc(C(=O)Nc3nccs3)cc2C1=O	-3	-1	3	2	-39	-8	x
CCOc1ccccc1/C=N/n1c(C2CCCCC2)n[nH]c1=S	-4	0	-2	1	-8	-5	x
O=C(NCc1ccc2c(c1)OCO2)C1CCN(C(=O)Nc2ccc(Cl)cc2)CC1	-1	0	2	0	-5	8	x
O=C(NNc1ccccc1[N+](=O)[O-])Nc1cccc(Cl)c1	-3	84*	4	-2	12	9	85*
CNCCC=C1c2ccccc2CCc2ccccc21	-6	86*	-2	0	2	-2	-9	MPTP swell DR=6*;MPTP cs DR=>80
OC(COc1ccc(OCC(O)CN2CCN(Cc3ccccc3)CC2)cc1)CN1CCN(Cc2ccccc2)CC1 (configuration not stated)	4	54*	6	1	17	2	-2	MPTP swell DR=12*;MPTP cs DR=30*
COc1cc(/C=N/NC(=O)CCC(=O)Nc2ccc(Br)cc2)ccc1O	-2	0	5	-5	17	1	x
CCOc1ccc(-c2[nH]ncc2-c2ccc(OC)c(OC)c2)c(O)c1	5	-2	-5	-1	7	2	x
CS(=O)(=O)c1ccc2nc(NC(=O)Nc3ccc(Cl)c(Cl)c3)sc2c1	0	95*	-1	31*	3	6	71*
CCC(C)c1ccc(C(C)NC(=S)NCc2ccc(F)cc2)cc1 (configuration not stated)	6	60*	-6	13*	-5	4	94*
Cc1c(CN(C)C(=O)c2sc3cc(Cl)ccc3c2Cl)cnn1C	1	84*	-3	-3	23	2	80*
Cc1ccc2cccc(OC(=O)/C=C\c3ccccc3)c2n1	0	-5	0	2	-6	2	x
O=C(CCN1C(=O)/C(=C/c2ccccc2)SC1=S)NNC(=O)c1ccncc1	-2	7	3	0	-3	-1	x
COc1cc(C=O)ccc1Oc1ccc(S(=O)(=O)N2CCOCC2)cc1[N+](=O)[O-]	-2	-1	-1	2	0	-1	x
CSc1nnc2c(n1)OC(c1cccn1C)N(C(C)=O)c1ccccc1-2 (configuration not stated)	-7	1	2	-1	9	-2	x
NNC(=O)C1CCN(S(=O)(=O)c2ccc(Cl)cc2)CC1	0	0	-1	-4	6	6	x
CCCCNCCOCCOc1ccc(C)cc1Br	0	61*	1	-7	3	2	-11	MPTP swell DR=i;MPTP cs DR=>80
O=C(N/N=C/c1c(Cl)cccc1Cl)c1ccc(-n2cnnn2)cc1	-10	1	3	3	4	-4	x
CCN(CC)c1ccc(/C=C2\SC(N)=NC2=O)cc1	-2	-1	-102	0	13	1	x
Cc1ccc(Cl)c(OCC(=O)OCC(=O)c2ccc[nH]2)c1	-3	-1	2	-2	13	0	x
N#Cc1ccc(-c2nc3c4ccccc4ccn3c2Cc2ccsc2)cc1	-14	0	1	x	10	-52	x
CCOC(=O)C1(CCOc2ccccc2)CCN(Cc2cccs2)CC1	-3	52*	-2	1	-8	-9	8	MPTP swell DR=17*;MPTP cs DR=48*
CCOC(=O)c1ccc(OS(=O)(=O)c2ccccc2)c(OC)c1	-3	2	1	0	9	0	x
O=C(Nc1ccc(Br)c(C(F)(F)F)c1)c1ccc(C(F)(F)F)cc1	6	83*	-18	24*	-9	15	87*
